Assay outcomes (PubChem)
Compounds with a hit are over-represented: about 3.8% of the library has one in this group of screens.
rCAG RNA binder – molecules binding r(CAG) RNA repeats; r(CAG) RNA repeat, TO-PRO-1 dye displacement fluorescence; inhibition, % at 3 µM; 1.3% of 370,000 active;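 active = inhibition above the plate cutoff, the mean of all test compounds on that plate plus 3 SD, cut at about 35% in these data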;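 note: 0% = DMSO alone and 100% = 100 µM mitoxantrone as full dye displacement; higher means more dye released from RNA so lower well fluorescence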
T cell modulator – T cell immune modulators affecting CD8 T cell-vesicle binding | response (vesicle binding), % at 7 µM | 0.068% of 330,000 active | AID 2052 | 2C CD8+ T cell-vesicle binding, flow cytometry; stronger effect = lower value;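 active = response, share of CD8 T cells binding vesicles, and their 90th percentile fluorescence all below set limits, cut at about 80% in these data, passing the limit was not always enough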;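 note: values below 100% mean blocked vesicle binding to the CD8+ T cells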
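Also added: QL9-peptide-loaded Drosophila micro-vesicles bearing Ld, ICAM-1 and B7-1; Test system: purified 2C TCR transgenic mouse naive CD8+ T cells; Measured by: cytometric PE anti-B7-1 and Alexa647 anti-CD8 signals after 1% paraformaldehyde fixation; Timing: binding step 1.5 h, 37 °C, antibody labelling 20 min, ice.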
B2AR ag – human beta-2 adrenergic receptor agonism by FAP. P07550. Am2.2-beta2AR cells, FAP receptor internalization, flow cytometry. response, % (concentration not given with the values). 0.43% of 340,000 active;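 active = response above a set limit, near 3 SD of response in nonfluorescent compounds, cut at about 42% in these data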
Target sequence (P07550 whole entry, looked up): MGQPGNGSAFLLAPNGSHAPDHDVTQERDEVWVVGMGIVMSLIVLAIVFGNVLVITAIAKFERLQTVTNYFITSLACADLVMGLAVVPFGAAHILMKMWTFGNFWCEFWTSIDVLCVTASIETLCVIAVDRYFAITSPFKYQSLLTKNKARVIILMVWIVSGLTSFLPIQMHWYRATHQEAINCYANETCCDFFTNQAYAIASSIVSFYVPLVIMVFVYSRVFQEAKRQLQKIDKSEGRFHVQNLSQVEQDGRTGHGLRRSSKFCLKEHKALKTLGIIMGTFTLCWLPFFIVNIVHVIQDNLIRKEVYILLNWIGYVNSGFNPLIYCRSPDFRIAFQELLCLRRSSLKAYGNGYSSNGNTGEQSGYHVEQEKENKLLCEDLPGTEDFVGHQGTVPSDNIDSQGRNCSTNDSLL
V-ATPase pHluor – regulators of yeast V-ATPase proton transport; S. cerevisiae, pHLuorin cytosolic pH fluorescence; response, % at 10 µM; 0.37% of 350,000 active; AID 504577; in the data active = response mostly above about 7.3%, no sharp cut-off; inactive = mostly below about 5.4%; note: actives read high
MPTP inh – permeability transition pore inhibition. isolated mouse mitochondria, Ca2+ swelling absorbance, 30 min. AID 602449. 1.4% of 360,000 active. inhibition, % at 10 µM;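 active = inhibition of 50% or more, scaled per plate between neutral and stimulator controls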;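 note: 0% = DMSO wells given calcium and 100% = 1 mM EGTA wells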
Granule exo inh – blocks lytic granule exocytosis; TALL-104 LAMP-1 surface exposure, flow cytometry; cells stimulated with thapsigargin and PMA; inhibition, % at 10 µM; 0.66% of 360,000 active; AID 651702;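 active = inhibition above about 55%, limit read from the data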
rCAG binder conf – r(CAG) RNA repeat binding, confirmation. shares compounds with rCAG RNA binder. TO-PRO-1 dye displacement fluorescence. inhibition, % at 3 µM. 70% of 4,300 active;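 active = inhibition above a per-plate cutoff, the mean inhibition of sample wells plus 3 SD, cut at about 35% in these data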;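 note: loss of TO-PRO-1 fluorescence as compound displaces dye from 1x1 AA loop RNA; 0% = DMSO only wells and 100% = 100 µM mitoxantrone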
DNA CAG counter – DNA CAG dye complex inhibition counter-screen; inhibition, % at 3 µM; shares compounds with rCAG RNA binder; 94% of 4,300 active; AID 652068; d(CAG) DNA oligo TO-PRO-1 dye displacement, fluorescence;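 active = inhibition above its plate's cutoff, the mean test-well inhibition plus 3 SD, cut at about 4.8% in these data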;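 note: 0% = DNA dye mix with DMSO and 100% = 100 µM mitoxantrone; hits displace the dye from DNA and so lower well fluorescence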
* hit, by the source's call; · = not tested or not shown.

SMILES	rCAG RNA binder	T cell modulator	B2AR ag	V-ATPase pHluor	MPTP inh	Granule exo inh	rCAG binder conf	DNA CAG counter
O=C(CCN(CCO)Cc1ccccc1)Nc1ccc(Br)cc1	3	729	-4	0	1	4	·	·
CN(c1ccccc1)c1ccc(/C=C(\CCC(=O)O)c2nc3ccccc3s2)cc1[N+](=O)[O-]	71*	284	11	1	13	0	78*	37*
CCOc1ccc(C=Nn2c(-c3cccc(OC(C)C)c3)n[nH]c2=S)cc1	44*	·	·	·	·	·	46*	11*
O=c1nc2ccc(Cl)cn2c2ccc(S(=O)(=O)N3CCOCC3)cc12	12	361	-10	-1	-2	-8	·	·
COc1cccc(/C=C/C(=O)c2ccc(NS(=O)(=O)c3ccc(C)cc3)cc2)c1	35*	308	15	0	9	-1	62*	21*
CCc1nnc(NS(=O)(=O)c2ccc(NC(=O)c3ccco3)cc2)s1	8	539	-13	0	0	2	·	·
C[C@@H]1CCCN1c1cccc2c1S(=O)(=O)N1CC[C@@H](C1)O2	3	·	·	·	·	·	·	·
Cc1cccc(/C=C(\C(=O)O)c2ccc(S(=O)(=O)N3CCCC3)s2)c1	19	358	10	-4	0	5	·	·
O=C(O)c1cccc(-n2c(O)c(C=C3N=c4ccccc4=N3)sc2=S)c1	81*	550	0	1	3	48	64*	22*
Cc1ccc2c(c1)C1CS(=O)(=O)N(Cc3ccc(F)cc3)CN1C2 (stereo not drawn)	5	·	·	·	·	·	·	·
Cn1ncc2c(Nc3ccc(Br)cc3)nc(Nc3ccc(Br)cc3)nc21	49*	285	4	1	0	-6	33	13*
NC(Cc1ccc(C(F)(F)F)cc1)c1csc(NC(=O)Nc2ccccc2)n1 (stereo not drawn)	35*	·	·	·	7	0	16	7.5*
O=C(OC12CCCN(C1)/C(=C/c1ccc(Cl)cc1)C2)c1ccno1 (stereo not drawn)	3	·	·	·	·	·	·	·
Cc1ccc(S(=O)(=O)N/N=C/c2ccc(OS(=O)(=O)c3ccc(C)c([N+](=O)[O-])c3)cc2)cc1	35*	383	5	0	2	1	50*	15*
Cc1csc(NC(=O)CSCC(=O)O)c1-c1nc2ccccc2s1	44*	142	7	0	7	-2	57*	19*
Cc1ccc(S(=O)(=O)N2[C@@H](c3ccc(C(C)(C)C)cc3)C(C(=O)O)=CC[C@H]2c2cccc(Cl)c2)cc1	88*	972	5	-1	2	2	75*	41*
COc1cccc(NC(=O)NC2CCCCN(Cc3ccccc3C)C2=O)c1 (stereo not drawn)	1	·	·	·	·	·	·	·
O=C(OC12CCCN(C1)/C(=C/c1ccc(Cl)cc1)C2)c1cccc(F)c1 (stereo not drawn)	-1	·	·	·	·	·	·	·
O=C(Nc1ccccc1)c1cc([N+](=O)[O-])ccc1Cl	2	516	-9	-1	-2	0	·	·
CCOC(=O)c1cccc(NC(=O)CN(C)S(=O)(=O)c2cc(OC)ccc2OC)c1	2	·	·	·	·	·	·	·
O=S(=O)(Nc1ncnc2c1oc1ccccc12)c1ccc(Cl)s1	36*	336	7	2	5	6	17	3
COc1ccccc1NC(=O)NCC(=O)Nc1ccc(F)c(F)c1	0	224	-1	4	-1	0	·	·
O=c1[nH]c2ccccc2nc1-c1c[nH]c2ccccc12	43*	195	-13	0	1	0	16	14*
O=C(c1ccccc1NS(=O)(=O)c1ccc(Cl)cc1)N1CCc2ccccc21	47*	372	6	1	9	9	61*	15*
CC(C)[C@@H]1CC[C@@H](C)C[C@H]1OC[B-](F)(F)F	2	·	·	·	·	·	·	·
CCOC(=O)[C@@]12CN(C(=O)OC(C)(C)C)CC=C1N(Cc1ccc(OC)cc1)C(=O)[C@H]2CC(=O)NCCCCc1ccccc1	1	·	·	·	·	·	·	·
